CHRM5 antagonist – CHRM5 antagonism in calcium assay; P08912; CHO-hM5 cells, Fluo-8 calcium fluorescence, ACh EC80; inhibition, % at 3 µM; 360,000 tested, 0.59% active;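 active = inhibition above a per-plate cutoff, the mean of that plate's test compounds plus 3 SD, cut at about 27% in these data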
CHRM4 antagonist – blocks acetylcholine activation of human M4 receptor; P08173; CHO-hM4 cells, ACh EC80, Fluo-8 calcium fluorescence; inhibition, % at 3 µM; 360,000 tested, 0.73% active; AID 624125;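 active = inhibition above its plate's cutoff, the mean inhibition of sample wells plus 3 SD, cut at about 27% in these data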
Target sequence (P08173 whole entry, looked up): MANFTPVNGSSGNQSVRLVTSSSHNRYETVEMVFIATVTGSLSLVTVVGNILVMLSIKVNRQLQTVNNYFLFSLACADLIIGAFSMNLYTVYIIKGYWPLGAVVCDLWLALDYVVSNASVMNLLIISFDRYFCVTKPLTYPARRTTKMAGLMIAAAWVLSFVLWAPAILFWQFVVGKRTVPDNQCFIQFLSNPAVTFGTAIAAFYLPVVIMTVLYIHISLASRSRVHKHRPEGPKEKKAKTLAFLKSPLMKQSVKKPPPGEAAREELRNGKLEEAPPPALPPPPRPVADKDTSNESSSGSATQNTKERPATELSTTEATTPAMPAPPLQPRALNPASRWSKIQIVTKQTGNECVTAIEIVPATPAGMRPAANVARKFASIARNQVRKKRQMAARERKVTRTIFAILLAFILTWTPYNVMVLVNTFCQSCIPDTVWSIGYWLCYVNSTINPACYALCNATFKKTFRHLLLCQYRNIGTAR
M4 PAM – CHRM4 positive allosteric modulation | CHO-K1 hM4/Gqi5, Fluo-8 calcium fluorescence, ACh EC20; 0% = ACh EC20, 100% = maximal ACh | activation, % at 3 µM | 360,000 tested, 0.4% active | AID 624126;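 active = activation above its plate's cutoff, the mean activation of sample wells plus 3 SD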
M4 ag – CHRM4 agonism in calcium assay; P08173; CHO-K1 hM4/Gqi5, Fluo-8 calcium fluorescence; vehicle 0%, full acetylcholine response 100%; 360,000 tested, 0.14% active; activation, % at 3 µM;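 active = activation above the run mean over all test wells plus 3 SD, cut at about 32% in these data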;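 also: peak over basal fluorescence ratio per well then scaled between controls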
M5 PAM – potentiates acetylcholine response at human M5 receptor | 360,000 tested, 0.3% active | CHO-K1 hM5, Fluo-8 calcium, ACh EC20 PAM; 0% = ACh EC20, 100% = ACh EC100 | AID 624038 | activation, % at 3 µM;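 active = activation above the run cutoff, the mean activation of all test compounds plus 3 SD, cut at about 18% in these data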
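Replicates: One well per compound, no replicates | System: Human M5 receptor in CHO-K1 cells | Benchmarks: Low control EC20 acetylcholine (0%), high control EC100 acetylcholine (100%) | Probe or stimulus: Acetylcholine, EC20 level | Times: Fluo-8 loading 80 min at 37 °C plus 30 min room temperature | Signal: Intracellular calcium via Fluo-8 fluorescence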
CHRM5 agonist – agonists of human muscarinic M5 receptor (CHRM5). CHO-K1 hM5 cells, Fluo-8 calcium fluorescence; 0% DMSO wells, 100% maximal acetylcholine response. activation, % at 3 µM. 360,000 tested, 0.19% active. P08912;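 active = activation above the run's mean over test compounds plus 3 SD, cut at about 23% in these data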;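 also: signal is peak over basal fluorescence ratio across the kinetic read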
Each line names hits and unclear results; the compound was inactive in the other large screens; ! = not active in a repeat. In the library only some 1.9% were active in any assay of this set; here they are far more common.

CCCCCc1c(-c2ccccc2OC)ncn1CCc1ccccc1OC	CHRM5 antagonist 32, CHRM4 antagonist 34
Nc1nnc(SCC(=O)Nc2cccnc2Cl)s1	M4 PAM 22.9
CC(C)(C)S(=O)N1Cc2cc(C(=O)Nc3ccc(-c4ccccc4)cc3)nc(-c3cccc(-c4cc5ccccc5o4)c3)c2[C@@H]1CCO (stereo partly specified)	M4 PAM 20.8
Cc1ccc(C)c(NS(=O)(=O)c2c(C)nn(C)c2C)c1	none
COc1ccccc1C(=O)Nc1nc(-c2ccc(S(=O)(=O)N3CCOCC3)cc2)cs1	CHRM5 antagonist 29.9, CHRM4 antagonist 36.2
Nc1cnccc1C(=O)O	CHRM5 agonist 23.8
Cc1ccc2c(c1)C(=O)C(=O)N2Cc1ccc(Br)cc1	CHRM5 agonist 30.6
CCCCC(CC)CO (stereo unspecified)	none
c1ccc(CNc2nc(NCc3ccccc3)c3ccccc3n2)cc1	CHRM5 antagonist 39, CHRM4 antagonist 49, M4 ag 45
COc1ccccc1OC(C)C(=O)Nc1nc(-c2ccc(S(=O)(=O)N3CCOCC3)cc2)cs1 (stereo unspecified)	none
OC(CN1CCOCC1)(c1ccccc1)c1ccccn1 (stereo unspecified)	none
Cc1ccc(-n2ncc(C#N)c2/N=C/N2CCOCC2)cc1	M4 PAM 21.6
CCCCC(=O)OCC(=O)C1(O)Cc2c(O)c3c(c(O)c2C(OC2CC(NC(=O)C(F)(F)F)C(O)C(C)O2)C1)C(=O)c1c(OC)cccc1C3=O (stereo unspecified)	CHRM5 antagonist 39.6, CHRM5 agonist 33.4
CC(=O)CC(C)(C)Nc1nc2ccc([N+](=O)[O-])cc2o1	M5 PAM 25
CCc1ccc(CNc2ccc3c(c2)ncn3C(C)(C)C)cc1	none
COc1cccc(CNC(=O)Cn2nc(C)c([N+](=O)[O-])c2C)c1	M5 PAM 21
Cc1ccc(NC(=O)CNc2ccc(Cl)c(Cl)c2)cc1S(=O)(=O)N(C)C	CHRM4 antagonist 33
Cc1ccc(NC(=S)NCCO)c(C)c1	M4 PAM 16.3
COc1ccc(-c2sc(Nc3ccccc3)n[n+]2-c2ccc(F)cc2)cc1Br	none
CCc1nc2c(OCc3ccc(OC)cc3)cccn2c1N(C)C(=O)c1ccco1	none
O=C(Nc1ccc2cccnc2c1)c1ccc(Br)cc1	M4 PAM 15
Cn1c(=O)cc(OCCCC(=O)Nc2cccnc2)c2ccccc21	CHRM4 antagonist 36.6
COc1ccccc1C(=O)N1CCN(C(=O)c2oc3c(C)c(C)ccc3c2C)CC1	none
COCCNc1nc(NCc2cccc(OC)c2OC)c2sccc2n1	none
O=C(O)C1c2ccccc2C(=O)N(Cc2ccc(F)cc2)C1c1ccncc1 (stereo unspecified)	M5 PAM 27
O=C(NCc1ccccc1)C(c1ccco1)N(C(=O)c1ccccn1)c1ccccc1 (stereo unspecified)	CHRM5 antagonist 49
COc1ccc(-n2c(C)c(C)c3c(N)ncnc32)cc1	none
Cc1cc(C)cc(-c2nnc(SCC(=O)NCC3CCCO3)o2)c1 (stereo unspecified)	M4 PAM 23.0
COCCNC(=O)CCC1CCN(Cc2ccc(-c3ccccc3)cc2)CC1	CHRM4 antagonist 57
O=C(OCC(=O)N1CCc2ccccc21)C1=COCCO1	M4 PAM 29.5
CCC(C#CCN1CCCCC1)(CC)OCCC#N	none
CC(C)Oc1cccc(-c2cc(C(=O)N3CCN(c4ncccn4)CC3)c3ccccc3n2)c1	CHRM4 antagonist 34
Cc1ccsc1-c1nc(CN(C)C(C2CC2)C2CC2)c(C)o1	none
CN(CCN(C)C(C)(C)C)C(=O)C(c1ccccc1)c1ccccc1	CHRM5 antagonist 31, CHRM4 antagonist 91
CCOC(=O)C1CCCN(C(=O)Cc2c(C(=O)O)[nH]c3ccccc23)C1 (stereo unspecified)	CHRM5 agonist 38.0
O=C(NCc1ccc(F)cc1)C1C2C=CC3(CN(Cc4cccnc4)C(=O)C13)O2 (stereo unspecified)	M4 PAM 28
O=[N+]([O-])c1ccc(NC(=S)NCCc2ccc(F)cc2)cc1	CHRM5 antagonist 33
c1ccc(CNc2nc(NCc3ccccc3)c3sccc3n2)cc1	CHRM5 antagonist 44, CHRM4 antagonist 71, M4 ag 89, CHRM5 agonist 32
O=C1C=CC(=Nc2ccc3c(c2)Cc2cc(F)ccc2-3)O1	none
CCC(=O)NC(C)C(c1cccs1)N1CCOCC1 (stereo unspecified)	none
CC(C)(C)NC(=O)CN(Cc1cccs1)C(=O)CNS(=O)(=O)c1ccc(F)cc1	none
COc1ccc(NC(=O)COc2ccc(/C=N/O)cc2OC)cc1	none
COc1ccc(NC(=O)CSc2ccc3c(c2)OCCO3)cc1S(N)(=O)=O	none
COc1cc(C2C=C(C34CC5CC(CC(C5)C3)C4)NC(=S)N2)cc(OC)c1OC (stereo unspecified)	none
Cc1[nH]nc(-c2cccnc2)c1N=NN(C)C	none
COc1cc(C(=O)NNC(=S)NC(=O)c2ccc(Cl)cc2)cc(OC)c1OC	M4 ag 43.8, CHRM5 agonist 33.1
Nc1ncc(Br)cc1S(=O)(=O)NCCc1ccccc1	none
CCOc1ccc(/C=C(\C#N)C(=O)Nc2cccnc2)cc1	none
CCCCCCCCN1C(=O)[C@H](CC(=O)NCc2cccs2)C[C@@]2(C(=O)OC)CCCCC=C12	none
CC1CCN(C(=O)c2ccccc2SCC(=O)NCC2CCCCC2)CC1	none
CCC(C)n1c(NC(=O)c2ccccc2)c(C#N)c2nc3ccccc3nc21 (stereo unspecified)	M5 PAM 18.5
Cc1ccccc1N1C(=O)C2ON(c3ccccc3)C(c3ccco3)C2C1=O (stereo unspecified)	none
CSc1nc(N)nc2c1ncn2CC(=O)NCCCc1ccccc1	none
Cc1ccc2c(Cl)cc(Cl)c(OCC(=O)NCCc3ccccn3)c2n1	CHRM4 antagonist 76.8
COc1ccc(CCNC(=O)COC(=O)C2CC2)cc1OC	M5 PAM 20.1
CCOC(=O)C1=C(C)N(CCCC(=O)O)C(=O)NC1c1ccccc1 (stereo unspecified)	none
CN(CC(=O)Nc1cccc(S(=O)(=O)N2CCCC2)c1)CC(=O)Nc1ccc(Cl)c(C(F)(F)F)c1	none
Fc1ccc(-n2c(CN3CCCCC3)n[nH]c2=S)cc1	M5 PAM 20.6
CC(=O)O[C@H]1C[C@@]2(C)[C@@H](C[C@@H](O)[C@H]3[C@@]4(C)CC[C@@H](O)[C@@H](C)[C@@H]4CC[C@@]32C)/C1=C(\CCC=C(C)C)C(=O)O	CHRM5 antagonist 44!, CHRM4 antagonist 81!
CSc1nncc(-c2ccc(F)cc2)n1	M4 ag 33

Compound activity (PubChem)
